# NRP1-CendR mod: alters CendR peptide binding to human NRP-1; O14786; FAM-RPARPAR peptide binding to NRP-1, fluorescence polarization; inhibition, % at 25 µM; hit rate 0.85% among 360,000; AID 602438;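 active means inhibition or corrected inhibition above about 18%, plus a signal ratio from 0.5 to 1.5, limit read from the data, passing the limit was not always enough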
# Target sequence (O14786 whole entry, looked up): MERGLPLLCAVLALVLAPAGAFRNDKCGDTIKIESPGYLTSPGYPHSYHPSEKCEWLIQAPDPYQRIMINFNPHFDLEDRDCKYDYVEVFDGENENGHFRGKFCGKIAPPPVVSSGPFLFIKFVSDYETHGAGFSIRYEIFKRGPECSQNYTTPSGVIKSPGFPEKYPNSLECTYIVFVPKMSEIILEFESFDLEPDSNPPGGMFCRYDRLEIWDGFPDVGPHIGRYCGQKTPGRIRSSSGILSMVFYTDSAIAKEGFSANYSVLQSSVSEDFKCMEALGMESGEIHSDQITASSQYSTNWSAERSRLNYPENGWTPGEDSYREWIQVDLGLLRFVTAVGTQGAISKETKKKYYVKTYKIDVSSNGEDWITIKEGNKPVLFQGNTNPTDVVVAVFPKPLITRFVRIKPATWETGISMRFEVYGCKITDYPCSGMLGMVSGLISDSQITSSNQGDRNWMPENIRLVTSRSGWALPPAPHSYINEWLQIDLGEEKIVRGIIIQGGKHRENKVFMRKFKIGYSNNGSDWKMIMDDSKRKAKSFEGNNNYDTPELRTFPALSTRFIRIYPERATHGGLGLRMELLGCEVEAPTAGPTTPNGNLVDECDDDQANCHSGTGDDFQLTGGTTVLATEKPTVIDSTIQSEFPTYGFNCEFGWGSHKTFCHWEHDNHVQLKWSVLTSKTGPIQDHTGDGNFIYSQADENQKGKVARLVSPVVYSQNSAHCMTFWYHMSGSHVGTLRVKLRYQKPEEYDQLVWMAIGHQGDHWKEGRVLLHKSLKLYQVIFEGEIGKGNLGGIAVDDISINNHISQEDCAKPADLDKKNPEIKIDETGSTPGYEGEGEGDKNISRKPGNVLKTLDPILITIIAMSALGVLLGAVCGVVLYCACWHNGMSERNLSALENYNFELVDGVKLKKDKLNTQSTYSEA
# MT1-MMP act inh: blocks activation of human MT1-MMP; GFP/RFP ratio change, % at 20 µM; HT1080 RFP-PRO-GFP cells, GFP/RFP ratio fluorescence, overnight; percent of plate control window, DMSO zero; hit rate 0.061% among 360,000; P50281;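 active means GFP/RFP ratio change of at least 30% with cell ATP level not reduced by more than half and red fluorescence within 50% of control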
#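 Material: RFP-PRO-GFP reporter HT1080 cells. Dosing: single-point 20 µM compound, 1% DMSO. Controls: DMSO and RFP-L50D-GFP cell wells. Timing: cells overnight before dosing, compound overnight, 37 °C, 5% CO2. Measure: GFP/RFP fluorescence ratio.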
# SKN-1 block: blocks SKN-1 activity in C. elegans; inhibition, % at 21.8 µM; C. elegans VP596 Pgst-4::GFP/RFP ratio, acrylamide-induced, 24 h; hit rate 0.49% among 360,000;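 active means interference check ratio from 0.5 to 1.5 plus GFP to RFP signal ratio inhibition reaching or exceeding a fixed threshold, cut at about 30% in these data, passing the limit was not always enough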
# iPSC survival up: hiPSC single-cell survival enhancement; AID 602274; ATPlite luminescence; 100% = ROCK inhibitor wells, 0% = DMSO; hit rate 0.044% among 360,000; survival enhancement, % at 20 µM; in the data active means survival enhancement above about 18%;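 further: cells exposed to compounds for 16 hours before the ATP read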
# Hits are given with their value; - = inactive; . = no result given. Sampled rows, rich in hits. Any-hit rate of the full collection: about 1.4%.
SMILES,NRP1-CendR mod,MT1-MMP act inh,SKN-1 block,iPSC survival up
COC(=O)c1cc(-c2ccccc2)on1,-,-,-,-
Clc1ccc(SCc2cc(Cl)nc(-c3ccccc3)n2)cc1,-,-,-,-
Cc1cc(N/C=C/C(=O)c2cccs2)ccc1F,-,-,-,-
CC(=O)Nc1cccc(-c2cc(-c3c(Cl)cccc3Cl)no2)c1,-,-,-,-
Cc1ccccc1/C=C/c1cccc[n+]1C,-,-,-,-
COc1ccccc1OCc1cc(-c2ccccc2)no1,-,-,-,-
COC(=O)CCCC1=CC2=CC(=O)C(C)(OC(=O)c3cccs3)C(=O)C2=CN1CCCOC(C)C (stereo not drawn),28,-,-,-
CN(c1ccccc1)S(=O)(=O)c1cccc(C(=O)NCc2ccccc2)c1,-,-,-,-
O=C1[C@H]2[C@@H](c3ccccc3)N[C@]3(CCCN(Cc4ccc(Cl)cc4)C3=O)[C@H]2C(=O)N1Cc1ccccc1,-,-,-,-
O=C(Cn1cncn1)NCc1cc(F)ccc1F,-,-,-,-
CC1CCN(CC(=O)Nc2cccc(C(=O)Nc3cccc(C(F)(F)F)c3)c2)CC1,-,-,44,-
O=[N+]([O-])c1ccc(OS(=O)(=O)Cc2ccccc2)cc1,-,-,-,-
O=C(O)C(Oc1ccc2ccccc2c1)c1ccccc1 (stereo not drawn),-,-,40,-
COc1ccc(CNc2n[nH]c(NCc3ccc(OC)c(OC)c3)n2)cc1OC,20,-,-,-
Clc1ccc2oc(-c3ccccn3)nc2c1,-,-,39,-
CC(C)c1ccc(OCC(=O)NCc2ccccc2)cc1,52,-,-,-
NC(=O)c1ccsc1NC(=O)COC(=O)c1ccncc1,-,-,-,-
CCCNC(=O)c1cc(C)no1,25.3,-,-,-
O=C(N/N=C/c1ccccn1)c1cc(C2CC2)[nH]n1,-,-,-,-
COCCCNC(=S)NC1CC2CCC(C1)N2Cc1ccccc1 (stereo not drawn),48,-,-,-
O=C1C2C(C(=O)N1Cc1cccnc1)C1C=CC2C12CC2 (stereo not drawn),-,-,41,-
Cc1cc(/C=C(\C#N)C(=O)OCC#N)c(C)n1CC(C)C,32.9,-,-,-
CCOc1ccc(/C(O)=C2\C(=O)C(=O)N(c3ccccn3)C2c2ccccc2F)c(C)c1 (stereo not drawn),-,-,-,-
CC(C)CC1C(=O)N(Cc2cn(CCC3OCCO3)nn2)CCS(=O)(=O)N1Cc1ccc(-c2ccc(F)cc2)cc1 (stereo not drawn),-,-,-,-
Clc1ccccc1Cn1nnc(-c2ccccc2)n1,-,-,-,-
SMILES,NRP1-CendR mod,MT1-MMP act inh,SKN-1 block,iPSC survival up
c1cc2c(nn1)CCc1nonc1-2,-,.,44.1,-
CCOC(=O)Cc1nnc(NC(=O)COc2ccc(C)cc2)s1,-,-,-,-
O=C(c1cccc(F)c1)N1CCN(c2cccc(C(F)(F)F)c2)CC1,-,-,39,-
COc1cccc(CN2CCN(Cc3ccco3)CC2)c1,22,-,-,-
Brc1ccc(-n2cnc(-c3ccccc3)c2)cc1,-,-,39.8,-
CC(C(=O)Nc1ccccc1-c1ccccc1)N1CCN(C(=O)c2ccccc2)CC1 (stereo not drawn),-,-,-,-
COc1ccc(Cc2[nH]n3c(=O)cc(C)nc3c2-c2ccccc2)cc1,-,-,-,-
O=C(Nc1ccccc1)Nc1csc2ccccc12,-,-,35,-
COCCNC(=O)CC(c1ccccc1)c1ccccc1,-,-,36,-
C#CCOc1nc(C)cc(C)c1S(=O)(=O)c1ccccc1C,35,-,-,-
CCOC(=O)c1c(C)[nH]c(C(=O)COC(=O)c2oc3ccccc3c2C)c1C,-,-,-,-
CCC(c1nnnn1CCOC)N1CCN(C(=O)c2ccco2)CC1 (stereo not drawn),-,-,-,-
CC(=O)O[C@H]1C(=O)[C@@]2(C)C([C@H](OC(=O)c3ccccc3)[C@]3(O)C[C@H](OC(=O)[C@H](O)[C@@H](NC(=O)c4ccccc4)c4ccccc4)C(C)=C1C3(C)C)[C@]1(OC(C)=O)CO[C@@H]1C[C@H]2O (stereo partly drawn),-,-,-,-
COc1ccc(Cc2nc(-c3ccc(Cl)cc3)no2)cc1,-,-,35.4,-
CCOC(=O)C1CCN(Cc2ccc3ccccc3c2)CC1,31,-,-,-
Nn1c(=S)[nH]c2sc3c(c2c1=O)CCCC3,-,-,36,-
CCn1c(=O)c(C)nn2c3ccccc3nc12,-,-,34.6,-
COc1cc(C2C(C(=O)c3ccc(C)o3)=C(O)C(=O)N2c2cc(C)on2)ccc1OCc1ccccc1 (stereo not drawn),-,-,-,-
COc1ccccc1NC(=O)CN1CCN(C2c3ccccc3-c3ccccc32)CC1,-,-,37,-
Cc1ccc2nc(-c3ccc(NC(=S)NC(=O)C(C)C)cc3)sc2c1,-,-,-,-
CCOC(=O)C1CCN(C(=O)c2ccc(Cl)c(S(=O)(=O)N3CCOCC3)c2)CC1,-,-,-,-
c1ccc(-c2nc(-c3ccncc3)no2)cc1,-,-,69,-
O=C1OC(c2ccc3ccccc3c2O)(c2ccc3ccccc3c2O)c2ccccc21,25.6,-,-,-
Cc1cc(C)c(OCCOCCN2CCNCC2)c(C)c1,-,-,38.5,-
CCOC(=O)c1sc2ncn(CC(=O)NCC3CCCO3)c(=O)c2c1C (stereo not drawn),-,-,-,-
SMILES,NRP1-CendR mod,MT1-MMP act inh,SKN-1 block,iPSC survival up
CC(Oc1ccccc1)C(=O)Nc1nc(-c2ccncc2)cs1 (stereo not drawn),-,-,-,25
Nc1cc(=O)[nH]c(SCC(=O)Nc2ccc(S(=O)(=O)N3CCOCC3)cc2)n1,-,-,35,-
Cc1ccc(OCC(=O)Nc2cc(Cl)ccc2-n2cncn2)c(C)c1,-,-,-,-
Cc1ccccc1C(=O)NN1C(=O)CSC1=S,-,-,-,-
Cc1ccc(SCc2cc(-c3ccc(Cl)cc3)no2)cc1,-,-,-,-
CC1=CC(C)(C)NC(=S)N1c1cc(C)cc(C)c1,-,-,-,-
CC(=O)NS(=O)(=O)c1ccc(NC(=O)C(C)NS(=O)(=O)/C=C/c2ccccc2)cc1 (stereo not drawn),19.8,-,-,-
O=C(NCC(=O)N(Cc1cccs1)C(C(=O)NC1CCCCC1)c1ccncc1)c1ccco1 (stereo not drawn),-,-,42,-
CC(C)(C)NC(=O)C(c1cccs1)N(Cc1cccs1)C(=O)c1csnn1 (stereo not drawn),-,-,-,-
CN(C)/N=C/C=C1\CCC/C(=C/c2cccs2)C1=O,-,-,-,-
CC(C)C[C@@H](CNC(=O)OC(C)(C)C)NC(=O)c1nc[nH]c1C(=O)N[C@@H](CC(C)C)C(=O)CNC[C@H](CC(C)C)NC(=O)c1nc[nH]c1C(=O)N[C@@H](Cc1c[nH]c2ccccc12)C(=O)OC(C)(C)C,23,-,-,-
CC(=O)c1ccc2noc(-c3ccc(F)cc3)c2c1,37,-,-,-
CCN(c1ccccc1)S(=O)(=O)c1ccc(C(=O)NNC(=O)c2ccccc2F)cc1,-,-,-,-
CCCCCCC[C@@H](C/C=C/CCC(=O)N(C)C/C(=C/Cl)C/C(=C\C(=O)N1CC(OC)=CC1=O)OC)OC,-,-,-,35
COCc1c(C(=O)OCC(=O)NCCc2ccc(S(N)(=O)=O)cc2)oc2ccccc12,20.8,-,-,-
